From ChEMBL document CHEMBL4339209, “Chemical modifications of imidazole-containing alkoxyamines increase C-ON bond homolysis rate: Effects on their cytotoxic properties in glioblastoma cells” (Bioorg Med Chem, 2019)
Activity calls are given as the source filed them. No cut-off for these calls is given here.

What was measured:
[1] = Dissociation constant, pKa of the compound in 1:1 v/v D2O/CD3OD by 1H-NMR spectrometric method; type: physicochemical
In short: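 Samples in D2O/CD3OD (1:1 v/v) were adjusted with DCl/NaOD to a series of pH* values, read on a meter calibrated with non-deuterated standards, and 1H-NMR was recorded at 400 MHz. Imidazole proton chemical shifts were plotted against pH* and fitted sigmoidally. The pKa* was converted by pH = 0.929 pH* + 0.42.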

[2] = Half life in H2O/MeOH buffered with Na2CO3/NaHCO3 at pH 10.3 in presence of alkyl radical scavenger TEMPOR by 31P[1H]-NMR analysis; type: physicochemical; conditions: buffer, pH 10.3
[3] = Half life in H2O/MeOH buffered with HCl/KCl at pH 2.2 in presence of alkyl radical scavenger TEMPOR by 31P[1H]-NMR analysis; type: physicochemical; conditions: buffer
[4] = Half life in H2O/MeOH buffered with HEPES/NaCl at pH 7.4 in presence of alkyl radical scavenger TEMPOR by 31P[1H]-NMR analysis; type: physicochemical; conditions: buffer
[5] = n-octanol/phosphate buffered saline partition coefficient, log D of the compound at pH 7.4 by shake-flask method; type: physicochemical; conditions: octanol/water
In short: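 Shake-flask partition between pre-saturated n-octanol and PBS at pH 7.4. The aqueous phase was quantified by RP-HPLC on a 4.6 × 50 mm column, eluting with CH3CN/H2O (each with 0.1% TFA) from 10:90 to 100:0 over 10 min.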

[6] = Stability in H2O/MeOH buffered with Na2CO3/NaHCO3 at pH 10.3 assessed as temperature; type: physicochemical; conditions: buffer
[7] = tested on: U-251; assay: Cytotoxicity against human U251MG cells assessed as reduction in cell survival measured after 72 hrs by MTT assay; type: functional, cell-based; conditions: for IC50: U-251, 72 h
In short: (§1)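 MTT viability on 2D cultures, U87-MG in DMEM and U251-MG in EMEM with […], both with 10% FBS and Pen Strep. 5000 cells seeded, then 72 h exposure to 500, 250, 100, 50, 25, 10 and 5 μM (DMSO at most […]). MTT 0.5 mg/mL for 1 h, formazan in DMSO read at 550 nm. Survival as % of control. IC50 determined graphically. At least triplicate.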

[8] = Stability in H2O/MeOH buffered with HEPES/NaCl at pH 7.4 assessed as temperature; type: physicochemical; conditions: buffer
[9] = Drug homolysis in H2O/MeOH buffered with Na2CO3/NaHCO3 at pH 10.3 assessed as activation energy in presence of alkyl radical scavenger TEMPOR by 31P[1H]-NMR analysis
[10] = Drug homolysis in H2O/MeOH buffered with HCl/KCl at pH 2.2 assessed as activation energy in presence of alkyl radical scavenger TEMPOR by 31P[1H]-NMR analysis
[11] = Drug homolysis in H2O/MeOH buffered with Na2CO3/NaHCO3 at pH 10.3 assessed as rate constant by measuring nitroxide level in presence of alkyl radical scavenger TEMPOR by 31P[1H]-NMR analysis
[12] = Drug homolysis in H2O/MeOH buffered with HEPES/NaCl at pH 7.4 assessed as rate constant by measuring nitroxide level in presence of alkyl radical scavenger TEMPOR by 31P[1H]-NMR analysis
[13] = Drug homolysis in H2O/MeOH buffered with HCl/KCl at pH 2.2 assessed as rate constant by measuring nitroxide level in presence of alkyl radical scavenger TEMPOR by 31P[1H]-NMR analysis
[14] = Drug homolysis in H2O/MeOH buffered with HEPES/NaCl at pH 7.4 assessed as activation energy in presence of alkyl radical scavenger TEMPOR by 31P[1H]-NMR analysis
[15] = tested on: U-87 MG; assay: Cytotoxicity against human U87MG cells assessed as reduction in cell survival measured after 72 hrs by MTT assay; type: functional, cell-based; conditions: U-87MG ATCC; in short: as §1
[16] = tested on: U-251; assay: Cytotoxicity against human U251MG cells assessed as reduction in cell survival at IC50 measured after 72 hrs in presence of alkyl radical scavenger troxerutin by MTT assay; type: functional, cell-based
In short: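 U251-MG cells in EMEM (10% FBS, Pen Strep, […]) were exposed for 72 h to alkoxyamine together with an equal concentration of the alkyl radical scavenger troxerutin. Survival was read by MTT (0.5 mg/mL, 1 h, OD 550 nm) as % of control, and compared with alkoxyamine alone. At least triplicate.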

logD [5] | SMILES | Kdiss [12] | Ea [14] | Activity [15] | Activity [7] | other results
3.7 | CCOP(=O)(OCC)C(N(OC(C)c1nccn1C)C(C)(C)C)C(C)(C)C (stereo in doubt; form 2) [listing 1 of 2 here] | – | – | – | – | pKa [1]: 6.5; t1/2 [2]: 39 h; t1/2 [3]: 1.98 h; t1/2 [4]: 10 h
4 | CCOP(=O)(OCC)C(N(OC(C)c1c[nH]cn1)C(C)(C)C)C(C)(C)C (stereo in doubt; form 2) [listing 1 of 2 here] | – | – | – | – | pKa [1]: 6.13; t1/2 [2]: 456 h; t1/2 [3]: 190 h; T [6]: 70 °C; t1/2 [4]: 312 h; IC50 [7]: 20 µM
– | CCOP(=O)(OCC)C(N(OC(C)n1ccnc1)C(C)(C)C)C(C)(C)C (stereo in doubt; form 2) | – | – | – | – | pKa [1]: 5.81
0.3 | CCOP(=O)(OCC)C(N(OC(C)n1cc[n+](C)c1)C(C)(C)C)C(C)(C)C (stereo in doubt; form 2) [listing 1 of 2 here] | – | – | – | – | –
0.4 | CCOP(=O)(OCC)C(N(OC(C)c1cn(C)c[n+]1C)C(C)(C)C)C(C)(C)C (stereo in doubt; form 2) [listing 1 of 2 here] | – | – | – | – | T [8]: 80 °C; t1/2 [4]: 29 h
0.5 | CCOP(=O)(OCC)C(N(OC(C)c1n(C)cc[n+]1C)C(C)(C)C)C(C)(C)C (stereo in doubt; form 2) [listing 1 of 2 here] | – | – | – | – | T [8]: 60 °C; t1/2 [4]: 3.4 h
– | CCOP(=O)(OCC)C(N(OC(C)c1c[nH]cn1)C(C)(C)C)C(C)(C)C (stereo in doubt; form 2) [listing 2 of 2 here] | 1.95 ×10⁻⁴ /s | 29.2 kcal/mol | Dose-dependent effect | Dose-dependent effect | Ea [9]: 29.5 kcal/mol; Ea [10]: 29 kcal/mol; Kdiss [11]: 4.07 ×10⁻⁵ /s; Kdiss [13]: 2.8 ×10⁻⁴ /s
– | CCOP(=O)(OCC)C(N(OC(C)c1cn(C)c[n+]1C)C(C)(C)C)C(C)(C)C (stereo in doubt; form 2) [listing 2 of 2 here] | 1.61 ×10⁻³ /s | 27.7 kcal/mol | Dose-dependent effect | Dose-dependent effect | –
– | CCOP(=O)(OCC)C(N(OC(C)c1cn(C)cn1)C(C)(C)C)C(C)(C)C (stereo in doubt; form 2) | 1.24 ×10⁻⁴ /s | 29.5 kcal/mol | Dose-dependent effect | Dose-dependent effect | Ea [9]: 30.3 kcal/mol; Ea [10]: 28.8 kcal/mol; Kdiss [11]: 4.57 ×10⁻⁵ /s; Kdiss [13]: 3.55 ×10⁻⁴ /s
– | CCOP(=O)(OCC)C(N(OC(C)c1n(C)cc[n+]1C)C(C)(C)C)C(C)(C)C (stereo in doubt; form 2) [listing 2 of 2 here] | 1.1 ×10⁻³ /s | 26.4 kcal/mol | Dose-dependent effect | Dose-dependent effect | –
– | CCOP(=O)(OCC)C(N(OC(C)c1ncc[nH]1)C(C)(C)C)C(C)(C)C (stereo in doubt; form 2) | 2.61 ×10⁻⁴ /s | 28.2 kcal/mol | Dose-dependent effect | Dose-dependent effect | Ea [9]: 29.1 kcal/mol; Ea [10]: 26.6 kcal/mol; Kdiss [11]: 2.47 ×10⁻⁴ /s; Kdiss [13]: 9.16 ×10⁻⁴ /s
– | CCOP(=O)(OCC)C(N(OC(C)c1nccn1C)C(C)(C)C)C(C)(C)C (stereo in doubt; form 2) [listing 2 of 2 here] | 1.28 ×10⁻³ /s | 27.1 kcal/mol | Dose-dependent effect | Dose-dependent effect | Ea [9]: 27.9 kcal/mol; Ea [10]: 26.1 kcal/mol; Kdiss [11]: 1.23 ×10⁻³ /s; Kdiss [13]: 1.8 ×10⁻³ /s
– | CCOP(=O)(OCC)C(N(OC(C)n1cc[n+](C)c1)C(C)(C)C)C(C)(C)C (stereo in doubt; form 2) [listing 2 of 2 here] | 2.84 ×10⁻⁵ /s | 32.3 kcal/mol | Dose-dependent effect | Dose-dependent effect | Activity [16]: Active
– | Cn1nnc2c(C(N)=O)ncn2c1=O [TEMOZOLOMIDE] | – | – | – | – | IC50 [7]: 455 µM
